Data taken from ChEMBL document CHEMBL3112482, “Nonclassical antifolates, part 5. Benzodiazepine analogs as a new class of DHFR inhibitors: synthesis, antitumor testing and molecular modeling study” (Eur J Med Chem, 2014).

Assays:
[1] = Cytotoxicity against human colon cancer cells at 10 uM after 48 hrs; format: functional; conditions: Cancer cell lines; for CC50: read-out: LC50 (the source's name)
How it was run: (§1)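 Single-dose primary screen in the NCI 60 human tumour cell line panel, run at the NCI facility. The panel covers nine subpanels: leukaemia, non-small cell lung, colon, CNS, melanoma, ovarian, renal, prostate and breast. Read-out was percent growth of treated cells, shown as a mean graph and reported as percent growth inhibition.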

[2] = Cytotoxicity against human CNS cancer cells at 10 uM after 48 hrs; format: functional; conditions: Cancer cell lines; for CC50: read-out: LC50 (the source's name)
[3] = Cytotoxicity against human non-small cell lung cancer cells at 10 uM after 48 hrs; format: functional; conditions: Cancer cell lines; for CC50: read-out: LC50 (the source's name); how it was run: as §1
[4] = Cytotoxicity against human melanoma cells at 10 uM after 48 hrs; format: functional; conditions: Melanoma cell; for CC50: read-out: LC50 (the source's name); how it was run: as §1
[5] = Cytotoxicity against human prostate cancer cells at 10 uM after 48 hrs; format: functional; conditions: Cancer cell lines
[6] = Cytotoxicity against human leukemia cells at 10 uM after 48 hrs; format: functional; conditions: Leukemia cell
[7] = Cytotoxicity against human breast cancer cells at 10 uM after 48 hrs; format: functional; conditions: Cancer cell lines; how it was run: as §1
[8] = Cytotoxicity against human renal cancer cells at 10 uM after 48 hrs; format: functional; conditions: Cancer cell lines
PC-3 = assay: Growth inhibition of human PC3 cells at 10 uM after 48 hrs; format: functional; conditions: PC-3, 48 h, read-out: GI; how it was run: as §1
NCI-H460 = assay: Growth inhibition of human NCI-H460 cells at 10 uM after 48 hrs; format: functional; conditions: NCI-H460, 48 h, read-out: GI; how it was run: as §1
CAKI-1 = assay: Growth inhibition of human CAKI-1 cells at 10 uM after 48 hrs; format: functional; conditions: CAKI-1, 48 h, read-out: GI; how it was run: as §1
SK-MEL-5 = assay: Growth inhibition of human SK-MEL-5 cells at 10 uM after 48 hrs; format: functional; conditions: SK-MEL-5, 48 h, read-out: GI
How it was run: (§2)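 NCI 60-cell-line disease-oriented human tumor panel, single-dose primary screen at 10 µM. Data given as mean-graph percent growth of treated cells, reported as percent growth inhibition (GI %).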

NCI-H23 = assay: Growth inhibition of human NCI-H23 cells at 10 uM after 48 hrs; format: functional; conditions: NCI-H23, 48 h, read-out: GI; how it was run: as §1
OVCAR-8 = assay: Growth inhibition of human OVCAR8 cells at 10 uM after 48 hrs; format: functional; conditions: OVCAR-8, 48 h, read-out: GI; how it was run: as §1
[9] = Growth inhibition of human UACC257 cells at 10 uM after 48 hrs; format: functional; conditions: UACC-257, 48 h, read-out: GI; how it was run: as §2
[10] = Growth inhibition of human UO31 cells at 10 uM after 48 hrs; format: functional; conditions: UO-31, 48 h, read-out: GI; how it was run: as §2
HOP-62 = assay: Growth inhibition of human HOP62 cells at 10 uM after 48 hrs; format: functional; conditions: HOP-62, 48 h, read-out: GI; how it was run: as §1
SR = assay: Growth inhibition of human SR cells at 10 uM after 48 hrs; format: functional; conditions: read-out: GI; how it was run: as §2
A498 = assay: Growth inhibition of human A498 cells at 10 uM after 48 hrs; format: functional; conditions: A498, 48 h, read-out: GI; how it was run: as §1
K562 = assay: Growth inhibition of human K562 cells at 10 uM after 48 hrs; format: functional; conditions: K562, 48 h, read-out: GI; how it was run: as §1
SK-MEL-28 = assay: Growth inhibition of human SK-MEL-28 cells at 10 uM after 48 hrs; format: functional; conditions: SK-MEL-28, 48 h, read-out: GI; how it was run: as §2
[11] = Growth inhibition of human SF539 cells at 10 uM after 48 hrs; format: functional; conditions: SF-539, 48 h, read-out: GI; how it was run: as §2
NCI-H322M = assay: Growth inhibition of human NCI-H322M cells at 10 uM after 48 hrs; format: functional; conditions: read-out: GI; how it was run: as §1
MDA-MB-231 = assay: Growth inhibition of human MDA-MB-231 cells at 10 uM after 48 hrs; format: functional; conditions: MDA-MB-231, 48 h, read-out: GI; how it was run: as §1
IGROV-1 = assay: Growth inhibition of human IGROV1 cells at 10 uM after 48 hrs; format: functional; conditions: IGROV-1, 48 h, read-out: GI; how it was run: as §1
TK-10 = assay: Growth inhibition of human TK10 cells at 10 uM after 48 hrs; format: functional; conditions: TK-10, 48 h, read-out: GI; how it was run: as §2
A549 = assay: Growth inhibition of human A549 cells at 10 uM after 48 hrs; format: functional; conditions: A549, 48 h, read-out: GI; how it was run: as §1
DU-145 = assay: Growth inhibition of human DU145 cells at 10 uM after 48 hrs; format: functional; conditions: DU-145, 48 h, read-out: GI; how it was run: as §1
[12] = Growth inhibition of human EKVX cells at 10 uM after 48 hrs; format: functional; conditions: read-out: GI; how it was run: as §1
T47D = assay: Growth inhibition of human T47D cells at 10 uM after 48 hrs; format: functional; conditions: read-out: GI; how it was run: as §2
[13] = Growth inhibition of human OVCAR5 cells at 10 uM after 48 hrs; format: functional; conditions: OVCAR-5, 48 h, read-out: GI; how it was run: as §1
MCF7 = assay: Growth inhibition of human MCF7 cells at 10 uM after 48 hrs; format: functional; conditions: MCF7, 48 h, read-out: GI; how it was run: as §1
U-251 = assay: Growth inhibition of human U251 cells at 10 uM after 48 hrs; format: functional; conditions: U-251, 48 h, read-out: GI; how it was run: as §2
KM12 = assay: Growth inhibition of human KM12 cells at 10 uM after 48 hrs; format: functional; conditions: KM12, 48 h, read-out: GI; how it was run: as §1
SNB-19 = assay: Growth inhibition of human SNB19 cells at 10 uM after 48 hrs; format: functional; conditions: SNB-19, 48 h, read-out: GI; how it was run: as §2
OVCAR-3 = assay: Growth inhibition of human OVCAR3 cells at 10 uM after 48 hrs; format: functional; conditions: OVCAR-3, 48 h, read-out: GI; how it was run: as §1
SN12C = assay: Growth inhibition of human SN12C cells at 10 uM after 48 hrs; format: functional; conditions: read-out: GI; how it was run: as §2
SK-MEL-2 = assay: Growth inhibition of human SK-MEL-2 cells at 10 uM after 48 hrs; format: functional; conditions: SK-MEL-2, 48 h, read-out: GI; how it was run: as §2
[14] = Growth inhibition of human Hs 578T cells at 10 uM after 48 hrs; format: functional; conditions: read-out: GI; how it was run: as §1
SNB-75 = assay: Growth inhibition of human SNB75 cells at 10 uM after 48 hrs; format: functional; conditions: SNB-75, 48 h, read-out: GI; how it was run: as §2
Dihydrofolate reductase = target: T1, Dihydrofolate reductase (Bos taurus, UniProt P00376); assay: Inhibition of bovine liver DHFR measured for every 1 min of 10 mins
T1 sequence (P00376 whole entry): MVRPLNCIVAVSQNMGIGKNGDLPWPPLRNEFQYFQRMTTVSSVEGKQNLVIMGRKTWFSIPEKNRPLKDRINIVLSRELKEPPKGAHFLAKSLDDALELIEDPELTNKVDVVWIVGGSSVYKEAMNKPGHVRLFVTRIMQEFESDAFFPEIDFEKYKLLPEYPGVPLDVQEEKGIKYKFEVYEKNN

SF-268 = assay: Growth inhibition of human SF268 cells at 10 uM after 48 hrs; format: functional; conditions: SF-268, 48 h, read-out: GI; how it was run: as §2
UACC-62 = assay: Growth inhibition of human UACC62 cells at 10 uM after 48 hrs; format: functional; conditions: UACC-62, 48 h, read-out: GI; how it was run: as §2
SK-OV-3 = assay: Growth inhibition of human SKOV3 cells at 10 uM after 48 hrs; format: functional; conditions: SK-OV-3, 48 h, read-out: GI; how it was run: as §2
[15] = Growth inhibition of human HOP92 cells at 10 uM after 48 hrs; format: functional; conditions: HOP-92, 48 h, read-out: GI; how it was run: as §1
[16] = Growth inhibition of human NCI-ADR-RES cells at 10 uM after 48 hrs; format: functional; conditions: read-out: GI; how it was run: as §1
MDA-MB-435 = assay: Growth inhibition of human MDA-MB-435 cells at 10 uM after 48 hrs; format: functional; conditions: MDA-MB-435, 48 h, read-out: GI; how it was run: as §1
[17] = Growth inhibition of human OVCAR4 cells at 10 uM after 48 hrs; format: functional; conditions: OVCAR-4, 48 h, read-out: GI; how it was run: as §1
786-0 = assay: Growth inhibition of human 786-0 cells at 10 uM after 48 hrs; format: functional; conditions: 786-0, 48 h, read-out: GI; how it was run: as §1
ACHN = assay: Growth inhibition of human ACHN cells at 10 uM after 48 hrs; format: functional; conditions: read-out: GI; how it was run: as §1
SF-295 = assay: Growth inhibition of human SF295 cells at 10 uM after 48 hrs; format: functional; conditions: SF-295, 48 h, read-out: GI; how it was run: as §2

## O=c1[nH]cc(F)c(=O)[nH]1 [FLUOROURACIL]
[1]
  GI50: 8.4 µM
  TGI: > 100 µM
  CC50: > 100 µM
[2]
  TGI: > 100 µM
  CC50: > 100 µM
[3]
  GI50: > 100 µM
  TGI: > 100 µM
  CC50: > 100 µM
[4]
  GI50: 70.6 µM
  TGI: > 100 µM
  CC50: > 100 µM
[5]
  GI50: 22.7 µM
  TGI: > 100 µM
[6]
  TGI: > 100 µM
[7]
  GI50: 76.4 µM
  TGI: > 100 µM
[8]
  CC50: > 100 µM
  GI50: 45.6 µM
  TGI: > 100 µM

## COc1ccc(/C=C2\CCCc3c2nc(C)nc3-c2ccc(OC)c(OC)c2)cc1OC
PC-3
  inhibition of growth at 10 µM: 68%
NCI-H460
  inhibition of growth at 10 µM: 99.4%
CAKI-1
  inhibition of growth at 10 µM: 94.9%
[1]
  GI50: 28.9 µM
  TGI: 88.9 µM
  CC50: > 100 µM
SK-MEL-5
  inhibition of growth at 10 µM: 93.8%
NCI-H23
  inhibition of growth at 10 µM: 70.9%
OVCAR-8
  inhibition of growth at 10 µM: 96.9%
[9]
  inhibition of growth at 10 µM: 79.8%
[10]
  inhibition of growth at 10 µM: 65.7%
HOP-62
  inhibition of growth at 10 µM: 67.9%
SR
  inhibition of growth at 10 µM: < 30%
A498
  inhibition of growth at 10 µM: 94.1%
K562
  inhibition of growth at 10 µM: 94.1%
[2]
  GI50: 34.2 µM
  TGI: > 100 µM
  CC50: > 100 µM
SK-MEL-28
  inhibition of growth at 10 µM: 77%
[3]
  GI50: 37.8 µM
  TGI: 90.2 µM
  CC50: > 100 µM
[4]
  GI50: 26.9 µM
  TGI: > 100 µM
  CC50: > 100 µM
[11]
  inhibition of growth at 10 µM: 82.9%
NCI-H322M
  inhibition of growth at 10 µM: 52.6%
MDA-MB-231
  inhibition of growth at 10 µM: 92.9%
IGROV-1
  inhibition of growth at 10 µM: 75.6%
TK-10
  inhibition of growth at 10 µM: 87.8%
A549
  inhibition of growth at 10 µM: 82.1%
DU-145
  inhibition of growth at 10 µM: 92.7%
[12]
  inhibition of growth at 10 µM: < 30%
T47D
  inhibition of growth at 10 µM: 88.8%
[13]
  inhibition of growth at 10 µM: 95.3%
MCF7
  inhibition of growth at 10 µM: 73.7%
U-251
  inhibition of growth at 10 µM: 81.8%
KM12
  inhibition of growth at 10 µM: 93.8%
SNB-19
  inhibition of growth at 10 µM: 39.6%
OVCAR-3
  inhibition of growth at 10 µM: 97.1%
[5]
  GI50: 26.9 µM
  LC50: > 100 µM
  TGI: > 100 µM
SN12C
  inhibition of growth at 10 µM: 94.1%
SK-MEL-2
  inhibition of growth at 10 µM: 94.1%
[14]
  inhibition of growth at 10 µM: 41%
SNB-75
  inhibition of growth at 10 µM: 64.8%
Dihydrofolate reductase
  IC50: 0.1 µM
SF-268
  inhibition of growth at 10 µM: 80%
UACC-62
  inhibition of growth at 10 µM: 89.1%
SK-OV-3
  inhibition of growth at 10 µM: 93%
[15]
  inhibition of growth at 10 µM: 69.9%
[6]
  GI50: 6.8 µM
  LC50: > 100 µM
  TGI: 92.7 µM
[16]
  inhibition of growth at 10 µM: 88.8%
MDA-MB-435
  inhibition of growth at 10 µM: 98.5%
[7]
  GI50: 15.7 µM
  LC50 (concentration killing 50% of cells): 99.2 µM
  TGI: 80.6 µM
[17]
  inhibition of growth at 10 µM: 79.1%
786-0
  inhibition of growth at 10 µM: 90.8%
ACHN
  inhibition of growth at 10 µM: 90.2%
SF-295
  inhibition of growth at 10 µM: 97%
[8]
  CC50: 96.9 µM
  GI50: 23.7 µM
  TGI: 98.7 µM
